The text below walks through data of ChEMBL document CHEMBL4823258, “Development of Dimethylisoxazole-Attached Imidazo[1,2-a]pyridines as Potent and Selective CBP/P300 Inhibitors” (J Med Chem, 2021).

Calls of active or inactive are those of the source. No cut-off for these calls is given here.

In experiment [1] the target is T1, Bromodomain-containing protein 4 (Homo sapiens, UniProt O60885). The experiment can be described thus: Inhibition of His-tagged BRD4 BD1 (unknown origin) using biotinylated-JQ1 peptide as substrate incubated for 1 hr by AlphaScreen assay.
The species named for another experiment is Homo sapiens. The experiment can be described thus: Selectivity ratio of IC50 for His-tagged BRD4 BD1 (unknown origin) using biotinylated-JQ1 peptide as substrate to IC50 for His-tagged CBP (unknown origin) using biotinylated-H3K56ac peptide as substrate incubated for 1 hr by AlphaScreen assay. In general terms: Bead proximity is the source of the signal in Alpha formats.

In experiment [2] the target is T2, Histone acetyltransferase p300 (Homo sapiens, UniProt Q09472). Put plainly: Binding affinity to human partial length EP300 (A1040 to G1161 residues) expressed in bacterial expression system by BromoELECT assay. In a few lines: (§1)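 Kd by Eurofins BromoELECT, standard protocol, measured in duplicate.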
T2 sequence (Q09472 whole entry, the tested form may be a part): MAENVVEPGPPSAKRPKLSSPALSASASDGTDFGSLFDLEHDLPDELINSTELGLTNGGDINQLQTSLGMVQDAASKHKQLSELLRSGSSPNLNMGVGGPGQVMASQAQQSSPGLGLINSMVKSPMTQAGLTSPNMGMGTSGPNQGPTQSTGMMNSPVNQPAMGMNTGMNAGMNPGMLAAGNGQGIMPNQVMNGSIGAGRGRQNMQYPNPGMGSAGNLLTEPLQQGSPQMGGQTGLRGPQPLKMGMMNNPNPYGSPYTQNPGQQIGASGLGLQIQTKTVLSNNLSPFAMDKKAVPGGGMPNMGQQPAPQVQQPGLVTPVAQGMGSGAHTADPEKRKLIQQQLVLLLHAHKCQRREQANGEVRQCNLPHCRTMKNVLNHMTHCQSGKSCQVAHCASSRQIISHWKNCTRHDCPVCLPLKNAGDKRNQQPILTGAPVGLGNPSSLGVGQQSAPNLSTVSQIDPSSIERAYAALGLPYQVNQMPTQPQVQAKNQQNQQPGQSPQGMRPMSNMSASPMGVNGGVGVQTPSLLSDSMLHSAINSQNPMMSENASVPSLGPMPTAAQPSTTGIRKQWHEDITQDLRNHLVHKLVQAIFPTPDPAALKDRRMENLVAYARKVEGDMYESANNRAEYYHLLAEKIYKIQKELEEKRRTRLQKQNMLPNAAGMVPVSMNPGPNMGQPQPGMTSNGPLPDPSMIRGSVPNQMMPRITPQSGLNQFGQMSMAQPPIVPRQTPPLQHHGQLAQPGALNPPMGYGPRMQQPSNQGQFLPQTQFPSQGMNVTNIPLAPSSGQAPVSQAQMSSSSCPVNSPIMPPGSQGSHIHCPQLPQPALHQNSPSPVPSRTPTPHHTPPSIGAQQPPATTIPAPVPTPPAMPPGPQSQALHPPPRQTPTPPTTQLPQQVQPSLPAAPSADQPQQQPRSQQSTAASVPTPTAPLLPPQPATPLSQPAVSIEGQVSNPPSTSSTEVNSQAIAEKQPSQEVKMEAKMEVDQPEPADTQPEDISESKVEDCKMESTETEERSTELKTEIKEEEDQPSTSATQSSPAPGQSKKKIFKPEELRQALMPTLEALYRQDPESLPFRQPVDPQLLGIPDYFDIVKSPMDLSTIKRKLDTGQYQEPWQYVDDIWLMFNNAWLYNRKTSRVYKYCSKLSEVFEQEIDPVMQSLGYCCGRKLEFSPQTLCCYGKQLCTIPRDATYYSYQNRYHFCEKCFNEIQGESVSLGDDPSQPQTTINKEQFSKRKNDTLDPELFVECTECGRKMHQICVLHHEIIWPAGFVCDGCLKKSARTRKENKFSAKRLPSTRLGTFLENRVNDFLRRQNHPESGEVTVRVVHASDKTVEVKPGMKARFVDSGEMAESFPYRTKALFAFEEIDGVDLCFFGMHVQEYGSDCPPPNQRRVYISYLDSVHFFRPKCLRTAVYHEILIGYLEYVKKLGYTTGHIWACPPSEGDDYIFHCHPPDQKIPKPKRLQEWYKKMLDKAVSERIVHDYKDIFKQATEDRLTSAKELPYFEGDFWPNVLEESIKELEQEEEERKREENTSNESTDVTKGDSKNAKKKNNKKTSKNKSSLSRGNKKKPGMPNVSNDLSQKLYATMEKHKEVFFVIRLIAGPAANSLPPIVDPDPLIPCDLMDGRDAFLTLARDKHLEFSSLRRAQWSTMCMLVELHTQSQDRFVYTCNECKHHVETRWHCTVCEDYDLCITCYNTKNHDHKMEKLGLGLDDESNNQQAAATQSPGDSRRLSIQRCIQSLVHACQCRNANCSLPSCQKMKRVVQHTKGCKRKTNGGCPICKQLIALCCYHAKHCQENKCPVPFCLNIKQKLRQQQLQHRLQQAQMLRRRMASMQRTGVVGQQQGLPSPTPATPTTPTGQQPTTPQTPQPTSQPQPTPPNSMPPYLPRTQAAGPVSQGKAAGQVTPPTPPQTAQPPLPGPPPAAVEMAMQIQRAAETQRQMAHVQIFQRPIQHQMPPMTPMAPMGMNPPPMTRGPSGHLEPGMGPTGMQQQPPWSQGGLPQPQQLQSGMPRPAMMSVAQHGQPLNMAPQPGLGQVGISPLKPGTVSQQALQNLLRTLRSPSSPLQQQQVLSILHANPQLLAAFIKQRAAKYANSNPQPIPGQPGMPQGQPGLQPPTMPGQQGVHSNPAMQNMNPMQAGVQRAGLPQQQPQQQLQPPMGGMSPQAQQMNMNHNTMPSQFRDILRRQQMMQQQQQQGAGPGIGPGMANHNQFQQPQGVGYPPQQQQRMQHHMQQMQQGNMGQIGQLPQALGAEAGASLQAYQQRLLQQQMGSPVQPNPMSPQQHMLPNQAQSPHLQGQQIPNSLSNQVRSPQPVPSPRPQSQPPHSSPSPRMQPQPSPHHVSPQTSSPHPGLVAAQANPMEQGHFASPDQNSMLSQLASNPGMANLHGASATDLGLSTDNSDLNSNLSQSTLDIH
In experiment [3] the target is T3, CREB-binding protein (Homo sapiens, UniProt Q92793). Put plainly: Inhibition of His-tagged CBP (unknown origin) using biotinylated-H3K56ac peptide as substrate incubated for 1 hr by AlphaScreen assay.
Another experiment concerns MOLM-13. Put plainly: Cytotoxicity against human MOLM-13 cells assessed as cell growth inhibition incubated for 5 days by CellTiter-Glo luminescence assay. The following applies: MOLM-13, 120 h. It is filed as functional, cell-based. (In general: ATP-based viability assays read luminescence as a measure of living cells.)
The target in experiment [4] is T1, Bromodomain-containing protein 4. Put plainly: Binding affinity to human partial length BRD4 bromodomain 1 long isoform (N44 to E168 residues) expressed in bacterial expression system assessed as melting temperature by differential scanning fluorometry (reference value: 50.1 degreeC). On the technique in general: DSF heats the sample and reads unfolding from a dye or from intrinsic fluorescence.

Experiment [5] concerns the target T3, CREB-binding protein. Put plainly: Inhibition of CBP in human MOLM-13 cells assessed as depletion of Myc at 1 to 10 uM incubated for 2 hrs by Western blot analysis. It is filed as cell-based. The following applies: dose 1-10 µM.
Target sequence in this assay (Q92793 2-2442 limits assumed): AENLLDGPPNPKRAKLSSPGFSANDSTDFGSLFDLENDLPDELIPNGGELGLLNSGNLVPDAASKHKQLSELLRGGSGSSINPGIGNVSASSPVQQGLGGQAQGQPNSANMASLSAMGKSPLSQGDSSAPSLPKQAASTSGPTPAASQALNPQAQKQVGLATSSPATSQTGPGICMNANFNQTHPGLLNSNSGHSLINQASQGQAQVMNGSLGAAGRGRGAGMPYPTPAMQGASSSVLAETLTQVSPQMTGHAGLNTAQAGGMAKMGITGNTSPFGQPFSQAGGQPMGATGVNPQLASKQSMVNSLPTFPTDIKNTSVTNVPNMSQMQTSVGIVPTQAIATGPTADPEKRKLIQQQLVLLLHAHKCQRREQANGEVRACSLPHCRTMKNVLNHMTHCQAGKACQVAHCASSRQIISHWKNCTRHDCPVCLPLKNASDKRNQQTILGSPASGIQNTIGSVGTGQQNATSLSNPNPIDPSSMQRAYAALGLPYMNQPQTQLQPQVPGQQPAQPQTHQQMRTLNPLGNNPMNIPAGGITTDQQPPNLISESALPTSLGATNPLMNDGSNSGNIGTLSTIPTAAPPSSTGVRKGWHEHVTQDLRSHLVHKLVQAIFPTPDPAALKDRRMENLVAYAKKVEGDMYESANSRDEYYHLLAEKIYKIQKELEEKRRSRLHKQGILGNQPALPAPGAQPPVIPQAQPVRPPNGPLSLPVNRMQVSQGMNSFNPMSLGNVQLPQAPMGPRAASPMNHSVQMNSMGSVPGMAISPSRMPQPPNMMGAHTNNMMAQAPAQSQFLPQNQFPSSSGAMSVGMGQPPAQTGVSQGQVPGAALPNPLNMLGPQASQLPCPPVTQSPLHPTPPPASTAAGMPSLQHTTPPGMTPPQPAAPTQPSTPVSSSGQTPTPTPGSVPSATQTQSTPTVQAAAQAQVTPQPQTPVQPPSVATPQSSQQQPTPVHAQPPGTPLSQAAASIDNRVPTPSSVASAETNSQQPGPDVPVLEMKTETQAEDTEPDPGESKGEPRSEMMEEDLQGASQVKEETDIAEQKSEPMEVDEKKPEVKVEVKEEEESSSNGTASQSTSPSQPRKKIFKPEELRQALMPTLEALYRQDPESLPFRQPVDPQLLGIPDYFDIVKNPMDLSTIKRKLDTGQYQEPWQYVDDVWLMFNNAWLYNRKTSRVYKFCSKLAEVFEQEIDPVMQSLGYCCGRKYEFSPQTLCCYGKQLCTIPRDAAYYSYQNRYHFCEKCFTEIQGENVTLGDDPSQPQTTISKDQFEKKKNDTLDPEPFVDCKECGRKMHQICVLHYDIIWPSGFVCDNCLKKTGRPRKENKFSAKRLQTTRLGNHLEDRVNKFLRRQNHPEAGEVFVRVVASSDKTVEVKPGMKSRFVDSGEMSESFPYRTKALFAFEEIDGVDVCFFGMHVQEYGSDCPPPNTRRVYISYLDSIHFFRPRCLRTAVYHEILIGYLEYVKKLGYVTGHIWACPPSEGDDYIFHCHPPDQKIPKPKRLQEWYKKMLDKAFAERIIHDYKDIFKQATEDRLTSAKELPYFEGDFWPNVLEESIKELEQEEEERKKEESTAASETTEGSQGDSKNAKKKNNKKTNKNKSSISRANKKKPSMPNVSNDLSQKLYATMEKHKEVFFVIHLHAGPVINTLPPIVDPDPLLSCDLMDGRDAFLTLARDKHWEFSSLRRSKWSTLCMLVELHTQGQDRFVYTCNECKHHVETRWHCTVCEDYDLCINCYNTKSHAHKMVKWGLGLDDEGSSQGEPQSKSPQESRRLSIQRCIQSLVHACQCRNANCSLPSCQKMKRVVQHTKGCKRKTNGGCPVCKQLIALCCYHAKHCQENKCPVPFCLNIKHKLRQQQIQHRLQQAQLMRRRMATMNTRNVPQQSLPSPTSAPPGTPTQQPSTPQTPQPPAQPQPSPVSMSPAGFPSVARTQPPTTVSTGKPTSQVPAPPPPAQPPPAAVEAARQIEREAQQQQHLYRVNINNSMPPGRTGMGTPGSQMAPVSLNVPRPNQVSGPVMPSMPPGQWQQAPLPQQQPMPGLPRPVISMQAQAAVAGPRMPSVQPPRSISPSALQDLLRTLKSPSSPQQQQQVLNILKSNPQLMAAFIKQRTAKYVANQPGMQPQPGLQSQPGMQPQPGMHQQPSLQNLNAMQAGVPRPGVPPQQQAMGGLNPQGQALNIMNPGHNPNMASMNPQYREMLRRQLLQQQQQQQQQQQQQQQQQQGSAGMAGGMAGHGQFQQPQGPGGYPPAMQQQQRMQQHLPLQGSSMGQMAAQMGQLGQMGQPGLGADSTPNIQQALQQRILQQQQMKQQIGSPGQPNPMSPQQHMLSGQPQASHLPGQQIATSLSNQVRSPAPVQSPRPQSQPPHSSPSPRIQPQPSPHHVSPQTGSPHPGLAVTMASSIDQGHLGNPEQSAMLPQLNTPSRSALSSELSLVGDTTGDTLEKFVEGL
Experiment [6] has as its target T3, CREB-binding protein. The experiment can be described thus: Binding affinity to human partial length CREBBP (R1081 to G1197 residues) expressed in bacterial expression system assessed as melting temperature by differential scanning fluorometry (reference value: 46.7 degreeC).
Target sequence in this assay (Q92793 2-2442 limits assumed): as above
For experiment [7], the target named is T2, Histone acetyltransferase p300. The experiment can be described thus: Binding affinity to human partial length EP300 (A1040 to G1161 residues) expressed in bacterial expression system assessed as melting temperature by differential scanning fluorometry (reference value: 42.1 degreeC).
The target in experiment [8] is T3, CREB-binding protein. The experiment can be described thus: Inhibition of CBP in human MOLM-13 cells assessed as reduction in H3K27Ac level at 1 to 10 uM incubated for 2 hrs by Western blot analysis. It is filed as cell-based. The following applies: dose 1-10 µM.
Target sequence in this assay (Q92793 2-2442 limits assumed): as above
The target in experiment [9] is T3, CREB-binding protein. Put plainly: Binding affinity to human partial length CREBBP (R1081 to G1197 residues) expressed in bacterial expression system by BromoELECT assay. The method, boiled down: as §1
Experiment [10] concerns the target T3, CREB-binding protein. Put plainly: Inhibition of CBP in human MOLM-13 cells assessed as reduction in H3K27Ac level at 3 uM incubated for 2 hrs.
Target sequence in this assay (Q92793 2-2442 limits assumed): as above
Experiment [11] concerns the target CREB-binding protein/Histone acetyltransferase p300 (Homo sapiens) (UniProt Q09472+Q92793). Put plainly: Inhibition of CBP/EP300 in human MM1.S cells assessed as perturbation of IRF4/Myc axis at 2.5 uM incubated for 24 hrs by immunoblot analysis.
In experiment [12] the target is T1, Bromodomain-containing protein 4. Put plainly: Binding affinity to human partial length BRD4 bromodomain 1 long isoform (N44 to E168 residues) expressed in bacterial expression system by BromoELECT assay. In a few lines:
as §1

By IC50 is commonly meant the midpoint of a concentration-inhibition curve. `COc1ccc(-c2nc3cc(-c4c(C)noc4C)ccn3c2NC2CCCCC2)cc1`: in [1], the IC50 was more than 50 µM. Further, the Ratio IC50 in the experiment listed under Homo sapiens was more than 4.

Broadly, the Kd is a measure of binding affinity in units of concentration. Lower therefore signals tighter binding. In the case of `Cc1noc(C)c1-c1ccc2nc(-c3ccc(N4CCN(C(=O)CCCC(=O)NCCCOCCOCCOCCCNC(=O)CCCC[C@@H]5SC[C@@H]6NC(=O)N[C@@H]65)CC4)cc3)c(NC3CCCCC3)n2c1`, the Kd in [2] stood at 13 µM.

In the case of `COc1ccc(CCc2nc3cc(-c4c(C)noc4C)ccn3c2NC(C)C)cc1`, in the experiment filed under Homo sapiens, the Ratio IC50 is 34. The same molecule yielded an IC50 at CREB-binding protein [3] of 0.29 µM.

Consider `Cc1noc(C)c1-c1ccn2c(NC34CC5CC(CC(C5)C3)C4)c(CCc3ccccc3)nc2c1`, for which the Ratio IC50 in the experiment filed under Homo sapiens came to 7.

With `COc1ccc(-c2nc3cc(-c4c(C)noc4C)ccn3c2NCC(=O)OC(C)(C)C)cc1`, in the experiment filed under Homo sapiens, the Ratio IC50 was more than 3.

As to `COc1ccc(CCc2nc3cc(-c4c(C)noc4C)ccc3n2C[C@H](C)N2CCOCC2)cc1Cl`, the IC50 in experiment [1] stood at 7.94 µM; in the experiment on MOLM-13 it was 1.53 µM.

In the case of `Cc1noc(C)c1-c1ccn2c(NC(C)(C)CC(C)(C)C)c(CCc3ccccc3)nc2c1`, in the experiment filed under Homo sapiens, the Ratio IC50 stood at 1.

As to `COc1ccc(-c2nc3cc(-c4c(C)noc4C)ccn3c2NC23CC4CC(CC(C4)C2)C3)cc1`, the IC50 in experiment [1] was more than 50 µM. Further, the Ratio IC50 in the experiment filed under Homo sapiens is more than 23.

The molecule `COc1ccc(-c2nc3cc(C)cc(C)n3c2NC23CC4CC(CC(C4)C2)C3)cc1` showed an IC50 in experiment [1] of more than 50 µM. In addition, the Ratio IC50 in the experiment listed under Homo sapiens was more than 3.

On to `COc1ccc(CCc2nc3cc(-c4c(C)noc4C)ccn3c2NC2CCCCC2)cc1Cl`, for which the values for the Tm (in experiment [4]; on CREB-binding protein [6]; in experiment [7]) were 50.1 °C, 51.7 °C and 47 °C, respectively. The inhibition entry (at CREB-binding protein [5]; on CREB-binding protein [8]; on CREB-binding protein [10]; in experiment [11]) was “Active” throughout. In addition, the Kd in experiment [2] was 0.215 µM; at CREB-binding protein [9] it was 0.315 µM; in experiment [12], more than 10 µM. Besides, the IC50 in the experiment with MOLM-13 is 1.74 µM.

Turning to `COc1ccc(CCc2nc3cc(-c4c(C)noc4C)ccn3c2NC(C)C)cc1OC`, the Ratio IC50 in the experiment filed under Homo sapiens was 6.

For the molecule `Cc1[nH]nc2cc(-c3ccn4c(NC5CCCCC5)c(CCc5ccccc5)nc4c3)ccc12`, the IC50 in experiment [1] was determined as 0.51 µM; on CREB-binding protein [3] it was 8.02 µM. For the same molecule, the Ratio IC50 in the experiment filed under Homo sapiens was 0.06. Moreover, the inhibition result in experiment [11] was “inactive”.

With `Cc1noc(C)c1-c1ccn2c(NC3CCCCC3)c(CCc3ccccc3)nc2c1`, the Tm in [4] came out at 51 °C; at CREB-binding protein [6] it was 49.2 °C; in experiment [7], 44.7 °C. Also, the Ratio IC50 in the experiment listed under Homo sapiens stood at 10.

Turning to `Cc1noc(C)c1-c1ccn2c(NC(C)(C)C)c(CCc3ccccc3)nc2c1`, in the experiment filed under Homo sapiens, the Ratio IC50 was 6.

As for `CCOc1ccc(CCc2nc3cc(-c4c(C)noc4C)ccn3c2NC2CCCCC2)cc1Cl`, the IC50 in [1] was more than 50 µM. Besides, the Ratio IC50 in the experiment filed under Homo sapiens was found to be 20.

Regarding `COc1ccc(CCCc2nc3cc(-c4c(C)noc4C)ccn3c2NC2CCCCC2)cc1`, the Ratio IC50 in the experiment listed under Homo sapiens is 3.

On to `COc1ccc(CCc2nc3cc(-c4c(C)noc4C)ccn3c2NC23CC4CC(CC(C4)C2)C3)cc1`, for which, in the experiment filed under Homo sapiens, the Ratio IC50 was 8.

Regarding `Cc1noc2cc(-c3ccn4c(NC5CCCCC5)c(CCc5ccccc5)nc4c3)ccc12`, the IC50 was 3.02 µM in [1] and more than 50 µM at CREB-binding protein [3]. In the experiment listed under Homo sapiens, the Ratio IC50 was determined as 0.06. Moreover, the inhibition result in experiment [11] is “inactive”.

With `COc1ccc(-c2nc3cc(C)cc(C)n3c2NC(C)(C)CC(C)(C)C)cc1`, the IC50 in [1] was more than 50 µM. The Ratio IC50 in the experiment filed under Homo sapiens is more than 3.

In the case of `COc1ccc(CCc2nc3cc(-c4c(C)noc4C)ccn3c2NC(C)(C)CC(C)(C)C)cc1`, the IC50 in [1] was more than 50 µM. The Ratio IC50 in the experiment listed under Homo sapiens is more than 2.

Consider `COc1ccc(CCCc2nc3cc(-c4c(C)noc4C)ccn3c2NC2CCCCC2)cc1Cl`, for which the IC50 in [1] came to 24.5 µM; at CREB-binding protein [3], 8.96 µM. Besides, the Tm worked out at 51.6 °C in experiment [4], 55.2 °C on CREB-binding protein [6] and 50.6 °C in experiment [7]. In addition, the Ratio IC50 in the experiment listed under Homo sapiens came out at 3.

Regarding `COc1ccc(Cc2nc3cc(-c4c(C)noc4C)ccn3c2NC2CCCCC2)cc1`, the Ratio IC50 in the experiment filed under Homo sapiens came to 2.

With `CCOc1ccc(CCc2nc3cc(-c4c(C)noc4C)ccn3c2NC(C)(C)CC(C)(C)C)cc1Cl`, the 50% inhibitory concentration (IC50) in experiment [1] is more than 50 µM. Also, in the experiment listed under Homo sapiens, the Ratio IC50 was more than 2.

`COc1ccc(CCCc2nc3cc(-c4c(C)noc4C)ccn3c2NC(C)(C)CC(C)(C)C)cc1`: the IC50 (in experiment [1]; on CREB-binding protein [3]) was more than 50 µM throughout. Also, the Ratio IC50 in the experiment filed under Homo sapiens was 1.

For the molecule `CN1Cc2cc(-c3ccn4c(NC5CCCCC5)c(CCc5ccccc5)nc4c3)ccc2NC1=O`, the Ratio IC50 in the experiment filed under Homo sapiens turned out to be 1.

With `CCOc1ccc(CCc2nc3cc(-c4c(C)noc4C)ccn3c2NC2CCCCC2)cc1`, the Ratio IC50 in the experiment filed under Homo sapiens is 30.

Consider `COc1ccc(CCc2nc3cc(-c4c(C)noc4C)ccn3c2NCCN2CCOCC2)cc1`, for which the Ratio IC50 in the experiment filed under Homo sapiens was determined as 7.

Turning to `COc1ccc(CCc2nc3cc(-c4c(C)noc4C)ccn3c2NC(C)(C)C)cc1`, the IC50 in experiment [1] is more than 50 µM. Further, the Ratio IC50 in the experiment listed under Homo sapiens is more than 21.

As to `Cc1noc(C)c1-c1ccn2c(NC(C)(C)CC(C)(C)C)c(CCc3ccc(OC(C)C)cc3)nc2c1`, the IC50 (in experiment [1]; at CREB-binding protein [3]) was more than 50 µM throughout. The Ratio IC50 in the experiment listed under Homo sapiens worked out at 1.

On to `COc1ccc(CCc2nc3cc(-c4c(C)noc4C)ccn3c2NCc2ccccc2)cc1`, for which, in the experiment listed under Homo sapiens, the Ratio IC50 stood at 4.

For the molecule `COc1ccc(CCc2nc3cc(-c4c(C)noc4C)ccn3c2NC2CCCCC2)cc1`, the Tm in experiment [4] worked out at 51.1 °C; on CREB-binding protein [6] it was 51.5 °C; in [7], 46.8 °C. Moreover, the results for the Kd (in [2]; at CREB-binding protein [9]; in experiment [12]) were 0.285 µM, 0.265 µM and 9.2 µM, respectively. Besides, the Ratio IC50 in the experiment filed under Homo sapiens worked out at 41.

With `COc1ccc(CCc2nc3cc(-c4c(C)noc4C)ccn3c2NC2CCCCC2)cc1OC`, in the experiment listed under Homo sapiens, the Ratio IC50 came out at 8. On CREB-binding protein [3], this molecule came in with an IC50 of 0.75 µM.

As to `CCOc1ccc(CCc2nc3cc(-c4c(C)noc4C)ccn3c2NC(C)(C)CC(C)(C)C)cc1`, the Ratio IC50 in the experiment filed under Homo sapiens was more than 1.

As for `COc1ccc(CCc2nc3cc(-c4c(C)noc4C)ccn3c2NCc2ccc(Cl)cc2)cc1`, the figures for the IC50 (in experiment [1]; on CREB-binding protein [3]) were 7.94 µM and 1.6 µM, respectively. For the same molecule, the Ratio IC50 in the experiment filed under Homo sapiens turned out to be 5.

Regarding `Cc1noc(C)c1-c1ccn2c(NCC(=O)OC(C)(C)C)c(CCc3ccccc3)nc2c1`, in [1], the IC50 was more than 50 µM. Moreover, in the experiment listed under Homo sapiens, the Ratio IC50 was more than 6.

In the case of `CCCOc1ccc(CCc2nc3cc(-c4c(C)noc4C)ccn3c2NC2CCCCC2)cc1`, the Ratio IC50 in the experiment listed under Homo sapiens amounted to 28.
